Results as given in ChEMBL document CHEMBL1944562, “Design, synthesis of some new (2-aminothiazol-4-yl)methylester derivatives as possible antimicrobial and antitubercular agents” (2012).
Converted amounts (≈) assume the structure as drawn.

Legend:
Type in all cases: functional
Talaromyces marneffei [1] = assay: Antifungal activity against Penicillium marneffei at MIC after 3 to 4 days
In short: (§1)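 Fungal suspension made by transferring a loopful of culture to 3 mL saline and seeding agar plates, 20 mL agar per dish, dried 1 h at 37 °C. Punched wells loaded with test compound in DMSO at its MIC. DMSO-only control. Triplicate plates held 3-4 days at 37 °C. Inhibition zone diameter measured.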

Staphylococcus aureus [2] = assay: Antibacterial activity against Staphylococcus aureus ATCC 25923 at […] after 3 to 4 days
In short: (§2)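 Agar well diffusion on seeded agar plates, 20 mL agar per dish, dried 1 h at 37 °C. Wells punched and loaded with test compound in DMSO at its MIC. DMSO-only control. Plates run in triplicate and kept 3-4 days at 37 °C. Inhibition zone diameter measured.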

Aspergillus fumigatus [3] = assay: Antifungal activity against Aspergillus fumigatus NCIM N0.902 at MIC after 3 to 4 days; in short: as §1
Pseudomonas aeruginosa [4] = assay: Antibacterial activity against Pseudomonas aeruginosa ATCC 27853 at MIC after 3 to 4 days; in short: as §2
Staphylococcus aureus [5] = assay: Antibacterial activity against Staphylococcus aureus ATCC 25923 after 16 to 18 hrs by serial plate dilution method
Talaromyces marneffei [6] = assay: Antifungal activity against Penicillium marneffei after 3 to 4 days by serial plate dilution method
[7] = tested on: Trichophyton mentagrophytes; assay: Antifungal activity against Trichophyton mentagrophytes at MIC after 3 to 4 days; in short: as §1
[8] = tested on: Mycolicibacterium fortuitum; assay: Antitubercular activity against Mycobacterium fortuitum ATCC 19542 after 7 days by resazurin assay; conditions: ATCC 19542, 168 h
In short: (§3)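 Middlebrook 7H9 broth with 10% OADC, culture adjusted to McFarland 2. 50 µL culture added to 150 µL fresh medium. Stocks at 2 mg/mL in DMF, tested first at 1, 10 and 100 µg/mL, then at 0.3125-5 µg/mL. DMF controls. After 7 days at 37 °C, 0.01% resazurin added. Blue-to-pink change read for MIC.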

[9] = tested on: Mycobacterium tuberculosis; assay: Antitubercular activity against Mycobacterium tuberculosis H37Rv after 7 days by resazurin assay; conditions: 168 h
In short: (§4)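 M. tuberculosis H37Rv ATCC 27294 grown in Middlebrook 7H9 broth with 10% OADC and adjusted to McFarland 2. Culture was diluted 1:4 into fresh medium. Compounds came from 2 mg/mL DMF stocks, screened first at 1, 10 and 100, then at 0.3125–5. DMF-only controls were included. After 7 days at 37 °C, 0.01% resazurin was added; a blue-to-pink change marked growth, and the MIC was read.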

Candida albicans [10] = assay: Antifungal activity against Candida albicans at MIC after 3 to 4 days; in short: as §1
Aspergillus fumigatus [11] = assay: Antifungal activity against Aspergillus fumigatus NCIM N0.902 after 3 to 4 days by serial plate dilution method
[12] = tested on: Mycobacterium tuberculosis; assay: Antitubercular activity against Mycobacterium tuberculosis H37Rv assessed as growth inhibition after 7 days by resazurin assay; in short: as §4
Pseudomonas aeruginosa [13] = assay: Antibacterial activity against Pseudomonas aeruginosa ATCC 27853 after 16 to 18 hrs by […]
Klebsiella pneumoniae [14] = assay: Antibacterial activity against Klebsiella pneumoniae at MIC after 3 to 4 days; in short: as §2
[15] = tested on: Trichophyton mentagrophytes; assay: Antifungal activity against Trichophyton mentagrophytes after 3 to 4 days by serial plate dilution method
[16] = tested on: Mycolicibacterium smegmatis; assay: Antitubercular activity against Mycobacterium smegmatis ATCC 19420 after 7 days by resazurin assay; conditions: ATCC 19420, 168 h; in short: as §3
Aspergillus flavus [17] = assay: Antifungal activity against Aspergillus flavus NCIM N0.524 at MIC after 3 to 4 days; in short: as §1
Bacillus subtilis [18] = assay: Antibacterial activity against Bacillus subtilis after 16 to 18 hrs by […]
Escherichia coli [19] = assay: Antibacterial activity against Escherichia coli ATCC 25922 after 16 to 18 hrs by […]
Escherichia coli [20] = assay: Antibacterial activity against Escherichia coli ATCC 25922 at MIC after 3 to 4 days; in short: as §2
Klebsiella pneumoniae [21] = assay: Antibacterial activity against Klebsiella pneumoniae after 16 to 18 hrs by […]
Aspergillus flavus [22] = assay: Antifungal activity against Aspergillus flavus NCIM N0.524 after 3 to 4 days by serial plate dilution method
Bacillus subtilis [23] = assay: Antibacterial activity against Bacillus subtilis at MIC after 3 to 4 days; in short: as §2
Candida albicans [24] = assay: Antifungal activity against Candida albicans after 3 to 4 days by serial plate dilution method

Structure (SMILES)	diameter of the inhibition zone (DIZ) (Talaromyces marneffei [1]) [mm]	diameter of the inhibition zone (DIZ) (Staphylococcus aureus [2]) [mm]	diameter of the inhibition zone (DIZ) (Aspergillus fumigatus [3]) [mm]	diameter of the inhibition zone (DIZ) (Pseudomonas aeruginosa [4]) [mm]	MIC (Talaromyces marneffei [6]) [µg/mL]	diameter of the inhibition zone (DIZ) [7] [mm]	MIC [8] [µg/mL]	MIC [9] [µg/mL]	diameter of the inhibition zone (DIZ) (Candida albicans [10]) [mm]	MIC (Aspergillus fumigatus [11]) [µg/mL]	growth inhibition (GI) [12] [%]	diameter of the inhibition zone (DIZ) (Klebsiella pneumoniae [14]) [mm]	MIC [15] [µg/mL]	MIC [16] [µg/mL]	diameter of the inhibition zone (DIZ) (Aspergillus flavus [17]) [mm]	MIC (Bacillus subtilis [18]) [µg/mL]	diameter of the inhibition zone (DIZ) (Escherichia coli [20]) [mm]	MIC (Klebsiella pneumoniae [21]) [µg/mL]	MIC (Aspergillus flavus [22]) [µg/mL]	diameter of the inhibition zone (DIZ) (Bacillus subtilis [23]) [mm]	further results
Nc1nc(COC(=O)C2(c3ccc(Cl)cc3)CC2)cs1	<10	11	<10	11	25 (≈ 81 µM)	<10	1.25 (≈ 4.05 µM)	1 (≈ 3.24 µM)	<10	25 (≈ 81 µM)	90	16	25 (≈ 81 µM)	1 (≈ 3.24 µM)	<10	12.5 (≈ 40.5 µM)	16	6.25 (≈ 20.2 µM)	25 (≈ 81 µM)	11	MIC (Staphylococcus aureus [5]): 12.5 µg/mL (≈ 40.5 µM); MIC (Pseudomonas aeruginosa [13]): 12.5 µg/mL (≈ 40.5 µM); MIC (Escherichia coli [19]): 6.25 µg/mL (≈ 20.2 µM); MIC (Candida albicans [24]): 25 µg/mL (≈ 81 µM)
Nc1nc(COC(=O)Cc2cccc(C(F)(F)F)c2)cs1	<10	16	11	16	25 (≈ 79 µM)	11	10 (≈ 31.6 µM)	0.625 (≈ 1.98 µM)	<10	12.5 (≈ 39.5 µM)	95	11	12.5 (≈ 39.5 µM)	10 (≈ 31.6 µM)	11	6.25 (≈ 19.8 µM)	16	12.5 (≈ 39.5 µM)	12.5 (≈ 39.5 µM)	16	MIC (Staphylococcus aureus [5]): 6.25 µg/mL (≈ 19.8 µM); MIC (Pseudomonas aeruginosa [13]): 6.25 µg/mL (≈ 19.8 µM); MIC (Escherichia coli [19]): 6.25 µg/mL (≈ 19.8 µM); MIC (Candida albicans [24]): 25 µg/mL (≈ 79 µM)
Nc1nc(COC(=O)Cc2ccccc2OC(F)(F)F)cs1	16	11	16	<10	6.25 (≈ 18.8 µM)	16	> 100	5 (≈ 15 µM)	16	6.25 (≈ 18.8 µM)	<90	<10	6.25 (≈ 18.8 µM)	> 100	16	12.5 (≈ 37.6 µM)	11	25 (≈ 75.2 µM)	6.25 (≈ 18.8 µM)	11	MIC (Staphylococcus aureus [5]): 12.5 µg/mL (≈ 37.6 µM); MIC (Pseudomonas aeruginosa [13]): 25 µg/mL (≈ 75.2 µM); MIC (Escherichia coli [19]): 12.5 µg/mL (≈ 37.6 µM); MIC (Candida albicans [24]): 6.25 µg/mL (≈ 18.8 µM)
Nc1nc(COC(=O)c2cc(F)cc(C(F)(F)F)c2)cs1	16	11	16	11	6.25 (≈ 19.5 µM)	16	10 (≈ 31.2 µM)	1 (≈ 3.12 µM)	16	6.25 (≈ 19.5 µM)	90	<10	6.25 (≈ 19.5 µM)	> 100	16	12.5 (≈ 39 µM)	<10	25 (≈ 78.1 µM)	6.25 (≈ 19.5 µM)	11	MIC (Staphylococcus aureus [5]): 12.5 µg/mL (≈ 39 µM); MIC (Pseudomonas aeruginosa [13]): 12.5 µg/mL (≈ 39 µM); MIC (Escherichia coli [19]): 25 µg/mL (≈ 78.1 µM); MIC (Candida albicans [24]): 6.25 µg/mL (≈ 19.5 µM)
N#CCCc1cccc(C(=O)OCc2csc(N)n2)c1	16	16	<10	16	6.25 (≈ 21.8 µM)	<10	10 (≈ 34.8 µM)	0.625 (≈ 2.18 µM)	11	25 (≈ 87 µM)	95	11	25 (≈ 87 µM)	1 (≈ 3.48 µM)	16	6.25 (≈ 21.8 µM)	16	12.5 (≈ 43.5 µM)	6.25 (≈ 21.8 µM)	16	MIC (Staphylococcus aureus [5]): 6.25 µg/mL (≈ 21.8 µM); MIC (Pseudomonas aeruginosa [13]): 6.25 µg/mL (≈ 21.8 µM); MIC (Escherichia coli [19]): 6.25 µg/mL (≈ 21.8 µM); MIC (Candida albicans [24]): 12.5 µg/mL (≈ 43.5 µM)
Cc1cc(C2CCCCC2)n(O)c(=O)c1.NCCO [CICLOPIROX OLAMINE]	20		25		6.25	27			20	6.25			6.25		25				6.25		MIC (Candida albicans [24]): 6.25 µg/mL
O=C(O)c1cn(C2CC2)c2cc(N3CCNCC3)c(F)cc2c1=O [CIPROFLOXACIN]		22		16								23				1.56 (≈ 4.71 µM)	30	6.25 (≈ 18.9 µM)		21	
NNC(=O)c1ccncc1 [ISONIAZID]							12.5 (≈ 91.1 µM)	0.7 (≈ 5.1 µM)			95			50 (≈ 365 µM)							
CO[C@H]1/C=C/O[C@@]2(C)Oc3c(C)c(O)c4c(O)c(c(/C=N/N5CCN(C)CC5)c(O)c4c3C2=O)NC(=O)/C(C)=C\C=C\[C@H](C)[C@H](O)[C@@H](C)[C@@H](O)[C@@H](C)[C@H](OC(C)=O)[C@@H]1C [RIFAMPIN]							1.5 (≈ 1.82 µM)	0.5 (≈ 0.608 µM)			95			1.5 (≈ 1.82 µM)							
